Laboratory results as given in ChEMBL document CHEMBL1828506, “New fluorine-containing hydrazones active against MDR-tuberculosis” (Eur J Med Chem, 2011).
In brackets after ≈: the same amount, converted by molar mass.

Assays:
[1] = system: Mycobacterium tuberculosis; assay: Antimycobacterial activity against Mycobacterium tuberculosis H37Rv ATCC 27294 after 28 days by colony forming unit determination; type: functional; conditions: H37Rv ATCC 27294, 672 h
How it was run: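 Compounds added to Sula liquid medium as DMSO solutions (DMSO at most 2%), incubated at 37 °C for 28 days. MIC is the lowest concentration giving visible growth inhibition. Activity was confirmed by CFU counts after subculture onto drug-free Löwenstein-Jensen solid medium.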

[2] = Selectivity index, ratio of IC50 for human HepG2 cells to MIC for Mycobacterium tuberculosis H37Rv ATCC 27294; type: functional
[3] = system: Mycobacterium avium; assay: Antimycobacterial activity against Mycobacterium avium CNTC 330/88 after 14 days; type: functional; conditions: CNTC 330/88, 336 h
[4] = system: Mycobacterium avium; assay: Antimycobacterial activity against Mycobacterium avium CNTC 330/88 after 21 days; type: functional; conditions: CNTC 330/88, 504 h
[5] = system: Mycobacterium kansasii; assay: Antimycobacterial activity against Mycobacterium kansasii CNTC My 235/80 after 7 days; type: functional; conditions: CNTC My 235/80, 168 h
[6] = system: Mycobacterium kansasii; assay: Antimycobacterial activity against Mycobacterium kansasii CNTC My 235/80 after 14 days; type: functional; conditions: CNTC My 235/80, 336 h
[7] = system: Mycobacterium kansasii; assay: Antimycobacterial activity against Mycobacterium kansasii CNTC My 235/80 after 21 days; type: functional; conditions: CNTC My 235/80, 504 h
[8] = system: Mycobacterium kansasii; assay: Antimycobacterial activity against Mycobacterium kansasii CNTC 6509/96 after 7 days; type: functional; conditions: CNTC 6509/96, 168 h
[9] = system: Mycobacterium kansasii; assay: Antimycobacterial activity against Mycobacterium kansasii CNTC 6509/96 after 14 days; type: functional; conditions: CNTC 6509/96, 336 h
[10] = system: Mycobacterium kansasii; assay: Antimycobacterial activity against Mycobacterium kansasii CNTC 6509/96 after 21 days; type: functional; conditions: CNTC 6509/96, 504 h
[11] = system: HepG2; assay: Cytotoxicity against human HepG2 cells measured after overnight incubation by MTT assay; type: cell-based
How it was run: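 HepG2 cells in phenol-red-free RPMI-1640 with 10% FCS, 2 mM L-glutamine and gentamycin, seeded at 5 × 10³ per well. After 24 h at 37 °C, cells were exposed overnight to compound in serum-free medium. MTT (2 mg/mL) for 4 h, formazan dissolved in DMSO, read as OD540 minus OD620. % cytotoxicity versus untreated controls; IC50 taken from dose-response curves. Two independent experiments, 4–8 parallel measurements.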

[12] = system: PBMC; assay: Cytotoxicity against human PBMC measured after overnight incubation by MTT assay; type: cell-based
How it was run: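 Freshly prepared human PBMC in phenol-red-free RPMI-1640 with 10% FCS, 2 mM L-glutamine and gentamycin, 2.0 × 10⁵ cells per well. After 24 h at 37 °C, overnight compound exposure in serum-free medium. MTT for 4 h, formazan in DMSO, OD540 minus OD620. % cytotoxicity versus controls; IC50 from dose-response curves. Two independent experiments.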

[13] = system: SH-SY5Y; assay: Cytotoxicity against human SH-SY5Y cells measured after overnight incubation by MTT assay; type: cell-based
How it was run: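 SH-SY5Y neuroblastoma cells in phenol-red-free DMEM with 10% FCS, 2 mM L-glutamine, gentamycin and 1% NEAA, 7.5 × 10³ per well. After 24 h at 37 °C, overnight compound exposure in serum-free medium. MTT readout (OD540 minus OD620) against untreated controls; IC50 from dose-response curves. Two independent experiments.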

Row | Structure (SMILES) | MIC [1] [mg/L] | Selectivity Index [2] | MIC [3] [µM] | MIC [4] [µM] | MIC [5] [µM] | MIC [6] [µM] | MIC [7] [µM] | MIC [8] [µM] | MIC [9] [µM] | MIC [10] [µM] | IC50 [11] [µM] | IC50 [12] [µM] | IC50 [13] [µM]
1 | CCn1cc(C(=O)O)c(=O)c2cc(F)c(N3CCN(/C=N/NC(=O)c4ccc(C(F)(F)F)cc4)CC3)cc21 | 5 (≈ 9.37 µM) | 3.98 | 500 (≈ 267 µg/mL) | 500 (≈ 267 µg/mL) | 2 (≈ 1.07 µg/mL) | 4 (≈ 2.13 µg/mL) | 8 (≈ 4.27 µg/mL) | 2 (≈ 1.07 µg/mL) | 4 (≈ 2.13 µg/mL) | 8 (≈ 4.27 µg/mL) | > 37.3 | 262 | 107
2 | O=C(N/N=C/NC(=O)c1cnccn1)c1cccc(F)c1 | – | – | > 500 | > 500 | 250 (≈ 71.8 µg/mL) | 250 (≈ 71.8 µg/mL) | > 500 | 250 (≈ 71.8 µg/mL) | > 500 | > 500 | > 130 | > 305 | –
3 | O=C(N/N=C/Nc1ccc(C(=O)O)c(O)c1)c1ccc(C(F)(F)F)cc1 | 4 (≈ 10.9 µM) | – | 32 (≈ 11.8 µg/mL) | 125 (≈ 45.9 µg/mL) | 62.5 (≈ 23 µg/mL) | 125 (≈ 45.9 µg/mL) | 250 (≈ 91.8 µg/mL) | 62.5 (≈ 23 µg/mL) | 62.5 (≈ 23 µg/mL) | 125 (≈ 45.9 µg/mL) | – | – | –
4 | O=C(O)c1cn(C2CC2)c2cc(N3CCNCC3)c(F)cc2c1=O [CIPROFLOXACIN] | 0.5 (≈ 1.51 µM) | 333.33 | 62.5 (≈ 20.7 µg/mL) | 62.5 (≈ 20.7 µg/mL) | 1 (≈ 0.331 µg/mL) | 2 (≈ 0.663 µg/mL) | 2 (≈ 0.663 µg/mL) | 1 (≈ 0.331 µg/mL) | 1 (≈ 0.331 µg/mL) | 2 (≈ 0.663 µg/mL) | > 500 | > 500 | > 500
5 | O=C(N/N=C/N1CCN(c2cc3c(cc2F)c(=O)c(C(=O)O)cn3C2CC2)CC1)c1ccc(C(F)(F)F)cc1 | 1 (≈ 1.83 µM) | 189.21 | 32 (≈ 17.5 µg/mL) | 62.5 (≈ 34.1 µg/mL) | 2 (≈ 1.09 µg/mL) | 2 (≈ 1.09 µg/mL) | 4 (≈ 2.18 µg/mL) | 1 (≈ 0.545 µg/mL) | 1 (≈ 0.545 µg/mL) | 2 (≈ 1.09 µg/mL) | 347 | 347 | –
6 | O=C(N/N=C/Nc1ccc(C(=O)O)c(O)c1)c1cccc(C(F)(F)F)c1 | 4 (≈ 10.9 µM) | – | 250 (≈ 91.8 µg/mL) | 500 (≈ 184 µg/mL) | 32 (≈ 11.8 µg/mL) | 125 (≈ 45.9 µg/mL) | 125 (≈ 45.9 µg/mL) | 62.5 (≈ 23 µg/mL) | 62.5 (≈ 23 µg/mL) | 62.5 (≈ 23 µg/mL) | – | – | –
7 | O=C(N/N=C/Nc1ccc(C(=O)O)c(O)c1)c1cccc(F)c1 | 2 (≈ 6.3 µM) | 148.25 | 32 (≈ 10.2 µg/mL) | 62.5 (≈ 19.8 µg/mL) | 32 (≈ 10.2 µg/mL) | 62.5 (≈ 19.8 µg/mL) | 62.5 (≈ 19.8 µg/mL) | 32 (≈ 10.2 µg/mL) | 32 (≈ 10.2 µg/mL) | 32 (≈ 10.2 µg/mL) | 934 | 934 | –
8 | O=C(N/N=C/N1CCN(c2cc3c(cc2F)c(=O)c(C(=O)O)cn3C2CC2)CC1)c1cccc(C(F)(F)F)c1 | 2 (≈ 3.67 µM) | 87.79 | 250 (≈ 136 µg/mL) | 250 (≈ 136 µg/mL) | 2 (≈ 1.09 µg/mL) | 2 (≈ 1.09 µg/mL) | 4 (≈ 2.18 µg/mL) | 1 (≈ 0.545 µg/mL) | 1 (≈ 0.545 µg/mL) | 2 (≈ 1.09 µg/mL) | > 322 | > 322 | –
9 | NC(=O)c1cnccn1 [PYRAZINAMIDE] | – | – | 500 (≈ 61.6 µg/mL) | > 1000 | 500 (≈ 61.6 µg/mL) | > 1000 | > 1000 | 125 (≈ 15.4 µg/mL) | 1000 (≈ 123 µg/mL) | 1000 (≈ 123 µg/mL) | – | – | –
